ChEMBL document CHEMBL1144914, “Bisintercalating threading diacridines: relationships between DNA binding, cytotoxicity, and cell cycle arrest” (J Med Chem, 2003)
pIC50: −log10 of the molar value. Numbered stars: 1 amine (or outer) side, 2 acyl side, 3 side chain; on linkers, the order of the positions; unused ones are H or OH. Bridge positions count the residues as written; N and C are the ends. Square brackets hold non-standard residues; d marks the D form. Peptide text beside a SMILES is read from it. I, II: the chains in the order shown. Actinocin(1to9) = Cc1c2oc3c(C)ccc(C(=O)[*:2])c3nc-2c(C(=O)[*:1])c(N)c1=O; NMeV = CN[C@H](C(=O)O)C(C)C; Sar = CNCC(=O)O

Experiments:
CCRF-CEM = experiment: Cytotoxicity in human leukemic CCRF-CEM cells.; format: functional, cell-based
How it was run: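 CCRF-CEM cells in RPMI 1640 with 10% FBS, 2 mM glutamine and pen/strep at 37 °C, 5% CO2, seeded at 1 × 10^5 cells/mL. Agent from 1 mM water stock, diluted in PBS over a concentration range, 72 h exposure. Cells counted by Coulter Counter. Duplicate wells, each curve repeated at least three times. IC50 is 50% growth inhibition versus medium control, from a sigmoidal fit.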

Nucleic Acid [1] = experiment: Dissociation time constant (Tau 1) for dissociation of compound and calf thymus DNA complex; format: nucleic-acid assay; conditions: Bos taurus
How it was run: (§1)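 Sonicated calf thymus DNA–ligand complex equilibrated 1 h at room temperature in 0.1 SHE buffer (HEPES, EDTA, 0.1 M NaCl, pH 7.0), then rapidly mixed with SDS at 23 °C. Final concentrations 500 μM DNA, 50 μM ligand, 20 mM SDS. Absorbance followed at 423 nm over 420–3600 s and expressed as fraction of reaction. Multiexponential nonlinear least-squares fit; mean of five runs.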

Nucleic Acid [2] = experiment: Dissociation time constant (Tau 2) for dissociation of compound and calf thymus DNA complex; format: nucleic-acid assay; conditions: Bos taurus; how it was run: as §1
Nucleic Acid [3] = experiment: Dissociation time constant (Tau 3) for dissociation of compound and calf thymus DNA complex; format: nucleic-acid assay; conditions: Bos taurus; how it was run: as §1

| SMILES | pIC50 (CCRF-CEM) | Time constant (Nucleic Acid [1]) [s] | Time constant (Nucleic Acid [2]) [s] | Time constant (Nucleic Acid [3]) [s] |
| --- | --- | --- | --- | --- |
| CN(C)CCNC(=O)c1cccc2c(NCCCCCCNc3c4ccccc4nc4c(C(=O)NCCN(C)C)cccc34)c3ccccc3nc12 | 7.06 | – | – | – |
| O=C(NCCN1CCOCC1)c1cccc2c(NCCNCCNCCNc3c4ccccc4nc4c(C(=O)NCCN5CCOCC5)cccc34)c3ccccc3nc12 | 6.15 | – | – | – |
| O=C(NCCN1CCOCC1)c1cccc2c(NCCCCCCCCNc3c4ccccc4nc4c(C(=O)NCCN5CCOCC5)cccc34)c3ccccc3nc12 | 6.09 | – | – | – |
| Cc1c2oc3c(C)ccc(C(=O)N[C@@H]4C(=O)N[C@H](C(C)C)C(=O)N5CCC[C@H]5C(=O)N(C)CC(=O)N(C)[C@@H](C(C)C)C(=O)O[C@@H]4C)c3nc-2c(C(=O)N[C@@H]2C(=O)N[C@H](C(C)C)C(=O)N3CCC[C@H]3C(=O)N(C)CC(=O)N(C)[C@@H](C(C)C)C(=O)O[C@@H]2C)c(N)c1=O [DACTINOMYCIN] (I: T[dV]P[Sar][NMeV] / II: T[dV]P[Sar][NMeV]; ester I:1-I:C, II:1-II:C; linker I:N-II:N via Actinocin(1to9)) | 8.80 | 19 | 68 | 790 |
| O=C1c2c(O)ccc(O)c2C(=O)c2c(NCCNCCO)ccc(NCCNCCO)c21 [MITOXANTRONE] | 8.44 | – | – | – |
| O=C(NCCN1CCOCC1)c1cccc2c(NCCN3CCN(CCNc4c5ccccc5nc5c(C(=O)NCCN6CCOCC6)cccc45)CC3)c3ccccc3nc12 | 6.54 | – | – | – |
| COC(=O)[C@@H]1c2cc3c(c(O)c2[C@@H](O[C@@H]2O[C@@H](C)[C@H](OC)[C@@](C)(OC)[C@H]2OC)C[C@]1(C)O)C(=O)c1c(O)cc2c(c1C3=O)O[C@@H]1O[C@@]2(C)[C@H](O)[C@@H](N(C)C)[C@@H]1O [NOGALAMYCIN] | 7.23 | – | – | – |
| COc1cc(NS(C)(=O)=O)ccc1Nc1c2ccccc2nc2c(C(N)=O)cccc12 | 6.92 | – | – | – |
| CC[C@@]1(O)C(=O)OCc2c1cc1n(c2=O)Cc2cc3ccccc3nc2-1 [CAMPTOTHECIN] | 8.28 | – | – | – |
| COc1cc(NS(C)(=O)=O)ccc1Nc1c2ccccc2nc2ccccc12 [AMSACRINE] | 6.89 | – | – | – |
| CN(C)CCNC(=O)c1cccc2c(NCCN3CCN(CCNc4c5ccccc5nc5c(C(=O)NCCN(C)C)cccc45)CC3)c3ccccc3nc12 | 7.20 | 7 | 22 | 220 |
| O=C(NCCN1CCOCC1)c1cccc2c(NCCCCCCNc3c4ccccc4nc4c(C(=O)NCCN5CCOCC5)cccc34)c3ccccc3nc12 | 6.15 | – | – | – |
| COC1C(O)CC(OC2CC(Oc3cc4cc5c(c(O)c4c(O)c3C)C(=O)[C@@H](OC3CC(OC4CC(OC6CC(C)(O)C(OC(C)=O)C(C)O6)C(O)C(C)O4)C(O)C(C)O3)[C@H]([C@H](OC)C(=O)[C@@H](O)[C@@H](C)O)C5)OC(C)C2OC(C)=O)OC1C (stereo partly drawn) [CHROMOMYCIN] | 8.46 | – | – | – |
| CN(C)CCNC(=O)c1cccc2c(NCCCNCCCNc3c4ccccc4nc4c(C(=O)NCCN(C)C)cccc34)c3ccccc3nc12 | 7.30 | 6 | 32 | 130 |
| CN(C)CCNC(=O)c1cccc2c(NCCCCNCCCNc3c4ccccc4nc4c(C(=O)NCCN(C)C)cccc34)c3ccccc3nc12 | 6.60 | – | – | – |
| CS[C@H]1SC[C@H]2C(=O)N(C)[C@@H](C(C)C)C(=O)OC[C@@H](NC(=O)c3cnc4ccccc4n3)C(=O)N[C@@H](C)C(=O)N(C)[C@@H]1C(=O)N(C)[C@@H](C(C)C)C(=O)OC[C@@H](NC(=O)c1cnc3ccccc3n1)C(=O)N[C@@H](C)C(=O)N2C [ECHINOMYCIN] | 9.30 | – | – | – |
| CN(C)CCNC(=O)c1cccc2c(NCCCCCCCCNc3c4ccccc4nc4c(C(=O)NCCN(C)C)cccc34)c3ccccc3nc12 | 7.46 | 5 | 17 | 53 |
| O=C(NCCN1CCOCC1)c1cccc2c(NCCCCNCCCNc3c4ccccc4nc4c(C(=O)NCCN5CCOCC5)cccc34)c3ccccc3nc12 | 7.12 | – | – | – |
| CN(C)CCNC(=O)c1cccc2c(NCCNCCNCCNc3c4ccccc4nc4c(C(=O)NCCN(C)C)cccc34)c3ccccc3nc12 | 6.23 | 6 | 33 | 180 |
| O=C(NCCN1CCOCC1)c1cccc2c(NCCCNCCCNc3c4ccccc4nc4c(C(=O)NCCN5CCOCC5)cccc34)c3ccccc3nc12 | 7.33 | 5 | 30 | 88 |
